Shown are actives, neighbours in structure and some others; about 1.5% of the full set was active somewhere.
EBI2 block – antagonists of human EBI2 receptor | P32249 | EBI2 beta-arrestin recruitment, luminescence, 7a,25-OHC stimulated | inhibition, % at 5 µM | 0.81% of 360,000 active | AID 651636; in the data active = inhibition above about 38%;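 also: enzyme fragment complementation signal reports receptor beta-arrestin coupling in cells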
Target sequence (P32249 whole entry, looked up, the tested form may be a part): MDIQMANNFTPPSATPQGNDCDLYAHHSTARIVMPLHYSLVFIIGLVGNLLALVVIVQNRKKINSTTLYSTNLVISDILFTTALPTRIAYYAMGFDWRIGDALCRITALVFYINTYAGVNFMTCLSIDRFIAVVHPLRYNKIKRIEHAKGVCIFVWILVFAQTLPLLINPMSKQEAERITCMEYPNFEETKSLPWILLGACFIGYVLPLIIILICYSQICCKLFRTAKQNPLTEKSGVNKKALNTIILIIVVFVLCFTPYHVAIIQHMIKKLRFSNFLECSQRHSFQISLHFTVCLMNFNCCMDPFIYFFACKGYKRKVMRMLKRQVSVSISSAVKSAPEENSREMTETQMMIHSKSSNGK
APJ antagonist – APJ receptor antagonism | CHO-K1 APJ beta-arrestin complementation, luminescence | inhibition, % at 20 µM | 0.32% of 330,000 active;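 active = inhibition above about 40% at 20 µM, limit read from the data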;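 also: cells challenged with 10 nM apelin-13 agonist together with compound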
CXCR6 block – blocks human CXCR6 beta-arrestin recruitment; 0.36% of 360,000 active; inhibition, % at 20 µM; CHO-K1 PathHunter CXCR6 beta-arrestin, luminescence; O00574; in the data active = inhibition above about 34%, passing the limit was not always enough;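 also: antagonist mode with CXCL16 agonist at 10 nM final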
Target sequence (O00574 whole entry, looked up): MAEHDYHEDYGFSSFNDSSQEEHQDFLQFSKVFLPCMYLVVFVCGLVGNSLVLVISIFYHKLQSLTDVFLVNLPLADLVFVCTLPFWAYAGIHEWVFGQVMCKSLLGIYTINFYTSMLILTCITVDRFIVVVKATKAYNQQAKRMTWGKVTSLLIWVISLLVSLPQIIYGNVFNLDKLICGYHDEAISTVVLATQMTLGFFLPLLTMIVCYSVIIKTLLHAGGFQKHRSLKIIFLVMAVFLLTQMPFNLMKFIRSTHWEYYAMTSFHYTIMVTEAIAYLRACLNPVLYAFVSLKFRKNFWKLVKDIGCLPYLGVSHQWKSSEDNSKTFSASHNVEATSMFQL
CCR6 antag – CCR6 (human) receptor antagonism; P51684; CHO-K1 CCR6 PathHunter beta-arrestin, luminescence, CCL20-stimulated; inhibition, % at 20 µM; 0.49% of 340,000 active; AID 493098;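 active = compounds whose inhibition of the agonist-driven luminescence signal at 20 µM reaches about 50%, limit read from the data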;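 also: cells stimulated with CCL20 at 14 nM final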
APJ agonist – agonists of human APJ apelin receptor. P35414. CHO-K1 APJ PathHunter beta-arrestin, luminescence; 0% DMSO wells, 100% apelin. activation, % at 20 µM. 0.11% of 330,000 active;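 active = activation more than six SD over the plate average, tested at 20 µM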
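Assay system: CHO-K1 cells stably expressing ProLink-tagged human APJ and arrestin–beta-gal acceptor. Compound dosing: 20 µM single point, 1% DMSO. Times: 16-18 h seeding, 90 min dark compound exposure, 60 min detection. Detection: beta-gal luminescence. Evaluation: APJ–arrestin association signal. Controls: negative DMSO alone, positive Apelin-13 at 10 nM.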
EBI2 antag conf – EBI2 (human) antagonism, single concentration confirmation; shares compounds with EBI2 block; EBI2 beta-arrestin luminescence, 7a,25-OHC antagonism; inhibition, % at 5 µM; 29% of 2,400 active;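 active = inhibition of at least 50%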
EBI2 ag – counter-screen for EBI2 antagonists: EBI2 agonist activity. AID 652000. EBI2-expressing cells, agonist mode, luminescence, 60 min; 0% vehicle, 100% 7α,25-dihydroxycholesterol control. activation, % at 5 µM. 2,400 tested, under 10 active. shares compounds with EBI2 block;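 active = activation of at least 50%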
bGal counter – counter-screen for EBI2 antagonists: E. coli beta-galactosidase inhibition; purified beta-galactosidase, luminescent Galacton Star, 15 min; shares compounds with EBI2 block; inhibition, % at 5 µM; 1% of 2,400 active; AID 652176;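 active = replicate-average signal at least 3 plate SD below neutral wells, shown as high inhibition, flagging enzyme-inhibiting false positives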;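 also: higher means stronger loss of beta-gal luminescence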
Each line names hits and unclear results; the compound was inactive in the other large screens (follow-up assays come after a bar, where shown).

S=C(NCc1cccnc1)Nc1ccc(Oc2ccc(Cl)cc2)cc1	EBI2 block 46 | EBI2 antag conf inactive | EBI2 ag inactive | bGal counter inactive
COc1cc2c(c(OC)c1OC)CCc1cnoc1-2	none
COc1cccc(C(=O)Oc2ccc3ccc(=O)oc3c2)c1	none
COc1cccc2sc(N3CCN(C(=O)c4ccc([N+](=O)[O-])o4)CC3)nc12	none
CCC(=O)N1CCCc2cc(S(=O)(=O)CCC(=O)Nc3ccccc3C)ccc21	none
O=[N+]([O-])c1cc2cccnc2c2ncccc12	none
Cc1ccc2oc(C(=O)N3CCC(O)(c4cccc(C(F)(F)F)c4)CC3)c(C)c2c1	EBI2 block 57 | EBI2 antag conf inactive | EBI2 ag inactive | bGal counter inactive
NC(=S)N/N=C/c1ccc(C(F)(F)F)cc1	none
O=c1c2c3nc4ccccc4nc3n(Cc3ccccc3)c2ncn1Cc1ccco1	EBI2 block 51 (no result: APJ antagonist, APJ agonist) | EBI2 antag conf inactive | EBI2 ag inactive | bGal counter inactive
CCOC(=O)c1c(NC(=S)NC(=O)c2cnn(CC)c2)sc2c1CCC(C)C2 (centres undefined)	EBI2 block 46 | EBI2 antag conf inactive | EBI2 ag inactive | bGal counter inactive
COc1ccc(OC)c(NC(=O)CS(=O)(=O)Cc2ccccc2)c1	none
COCC(=O)N1CCC(Oc2ccc(C(=O)N3CCCCC3COC)cc2)CC1 (centres undefined)	none
COc1ccc(-c2c(C)nc(N)nc2-c2ccc(OC)cc2O)cc1	EBI2 block 74 | EBI2 antag conf inactive | EBI2 ag inactive | bGal counter inactive
COc1ccc(OCC(=O)N2CCc3ccccc3C2)cc1	none
N#Cc1cc(-c2ccccc2)nnc1Oc1ccccc1	none
O=S(=O)(c1ccc(Oc2ccc(Cl)cc2)nc1)N1CCOCC1	EBI2 block 52 | EBI2 antag conf inactive | EBI2 ag inactive | bGal counter inactive
O=C(c1ccc(-c2ccccc2)cc1)N1CCCC1	none
O=[N+]([O-])c1ccc(Sc2ncccn2)c([N+](=O)[O-])c1	none
O=C(CCCOc1ccc(Br)cc1)Nc1nnc(C2CC2)s1	none
CC(OC(=O)CSCC(=O)Nc1ccc(Cl)cc1)C(=O)N(C)Cc1ccccc1 (centres undefined)	none (no result: APJ antagonist, APJ agonist)
Cn1cccc1CC(=O)N/N=C/c1ccc(C(C)(C)C)cc1	none
COc1ccc(CCC(=O)N2CCN(S(=O)(=O)c3ccc4ccccc4c3)CC2)cc1	EBI2 block 64 | EBI2 antag conf inactive | EBI2 ag inactive | bGal counter inactive
CN1CCN(C(=O)/C=C/c2ccc(Cl)cc2)CC1	EBI2 block 93 | EBI2 antag conf 79 | EBI2 ag inactive | bGal counter inactive
Clc1ccc(CN(CC2CCCO2)C(c2cccs2)c2nnnn2C2CCCC2)cc1 (centres undefined)	EBI2 block 49 | EBI2 antag conf inactive | EBI2 ag inactive | bGal counter inactive
CCc1ccccc1NC(=O)CN1CCN(C(=O)C2CCN(C(=O)/C=C/c3ccccc3)CC2)CC1	EBI2 block 77 | EBI2 antag conf 52 | EBI2 ag inactive | bGal counter inactive
Cc1cc(Cl)ccc1OCCCC(=O)N1CCN(S(=O)(=O)c2ccccc2)CC1	EBI2 block 63 | EBI2 antag conf inactive | EBI2 ag inactive | bGal counter inactive
COc1ccc(CNC(=O)c2cc(=O)c3cc(C)c(C)cc3o2)cc1	EBI2 block 56 | EBI2 antag conf inactive | EBI2 ag inactive | bGal counter inactive
CCOC(=O)C1(Cc2ccc(OC)cc2)CCN(C(=O)CCc2cnccn2)CC1	none
O=C(NC1CCCC1)C1CCN(C(=O)c2ccc(-c3ccccc3)cc2)CC1	EBI2 block 49 | EBI2 antag conf inactive | EBI2 ag inactive | bGal counter inactive
CCOC(=O)C1=C(C)NC(c2cccs2)C(=O)N1 (centres undefined)	none
CC(C)Nc1ncnc2c1ncn2[C@H]1CN(Cc2ccc(F)cc2)C[C@@H](CO)O1	EBI2 block 47 (no result: APJ antagonist, CCR6 antag, APJ agonist) | EBI2 antag conf 50 | EBI2 ag inactive | bGal counter inactive
C=CCN(C(=O)C1CSC2(C)CCC(=O)N12)c1nc(-c2ccccc2)cs1 (centres undefined)	EBI2 block 48 | EBI2 antag conf 64 | EBI2 ag inactive | bGal counter inactive
COc1ccc(N(C(=O)Cn2nnc(-c3ccc(Cl)cc3)n2)C(C(=O)NCC2CCCO2)c2ccncc2)cc1 (centres undefined)	none
COc1ccc([C@H]2CN(c3ccc(OC)cc3)C(=O)[C@@H]2CC(=O)Nc2ccccc2)cc1	EBI2 block 46 (no result: APJ antagonist, CCR6 antag, APJ agonist) | EBI2 antag conf 53 | EBI2 ag inactive | bGal counter inactive
Cc1ccc(SC2=C(Sc3ccc(C)cc3)C(=O)c3ccccc3C2=O)cc1	none
C/C=C\C=C\C(=O)N1CC2(CC(c3cccc(NC(=O)COc4ccc(Cl)cc4)c3)=NO2)C[C@H]1C(N)=O (some centres undefined)	EBI2 block 48 | EBI2 antag conf inactive | EBI2 ag inactive | bGal counter inactive
COc1ccc(NC(=O)Nc2ccc3c(c2)C(=O)N([C@@H](C)CO)C[C@@H](C)[C@@H](CN(C)CC2CCCCC2)O3)cc1	none
CN(Cc1ccco1)C(=O)[C@H](Cc1ccccc1)NC(=O)CC[C@H]1O[C@@H](n2ccc(=O)[nH]c2=O)[C@H](O)[C@@H]1O	none (no result: APJ antagonist, CCR6 antag, APJ agonist)
CCCN1CCCc2ccccc21	none
COc1ccc(OCCN2CCC(C(=O)NC(c3ccccc3)c3ccc4ccccc4n3)CC2)cc1 (centres undefined)	EBI2 block 49 (no result: APJ antagonist, CCR6 antag, APJ agonist) | EBI2 antag conf inactive | EBI2 ag inactive | bGal counter inactive
Cc1nc2c(-c3ccccc3)c(C)[nH]n2c(=O)c1Cc1ccccc1	none
CN1CC(=O)N2C(c3cccc([N+](=O)[O-])c3)c3[nH]c4ccccc4c3C[C@H]2C1=O (some centres undefined)	none
Cc1cccc(CSc2nnc(CCNC(=O)OC(C)(C)C)o2)c1	none
CC(=O)NC(=S)Nc1cccc2c(C)cc(C)nc12	none
Cc1ccc(Nc2ccc(C(=O)NCCc3ccccc3)cn2)cc1	EBI2 block 83 | EBI2 antag conf 58 | EBI2 ag inactive | bGal counter inactive
Cc1ccc(/C=N/NC(=O)CSCc2ccc(Cl)cc2)cc1	EBI2 block 62 | EBI2 antag conf inactive | EBI2 ag inactive | bGal counter inactive
